These results are taken from ChEMBL document CHEMBL3286099, “Synthesized quercetin derivatives stimulate melanogenesis in B16 melanoma cells by influencing the expression of melanin biosynthesis proteins MITF and p38 MAPK” (Bioorg Med Chem, 2014).

The source made the active and inactive calls. The calls are words filed in the database; no cut-off is given here.

For data set [1], the system named is B16-F0. Put plainly: Intracellular melanogenesis-stimulating activity in mouse B16F0 cells at 12.5 uM after 72 hrs by spectrophotometry relative to control. It counts as functional. The method, boiled down:
(§1)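 Cells were seeded at 5.0 × 10⁴ cells/well, adhered for 24 h, then treated with compound for 72 h. After a PBS wash, cells were lysed in 1 M NaOH at 100 °C for 30 min to solubilize melanin. Lysate absorbance at 405 nm served as the intracellular melanin index, expressed as % of DMSO control. Experiments were done twice.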

The test system of data set [2] is B16-F0. Put plainly: Extracellular melanogenesis-stimulating activity in mouse B16F0 cells at 6.25 uM after 72 hrs by spectrophotometry relative to control. The class given is functional. The method in brief:
(§2)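 B16-F0 cells in DMEM with 10% FBS were seeded at 5.0 × 10⁴ cells/well and adhered for 24 h. They were treated for 72 h at 200–10 µM or 50–6.25 µM, depending on compound series. Absorbance of the collected culture medium at 510 nm gave extracellular melanin, expressed as % of DMSO-treated control. Experiments were done twice.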

Data set [3] concerns B16-F0. Put plainly: Induction of melanogenesis-stimulating activity in mouse B16F0 cells assessed as increase in MITF protein expression after 72 hrs by Western blotting analysis. It counts as functional, cell-based. The method, boiled down:
(§3)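 B16 cells were treated for 72 h at 0–12.5 µM and lysed in RIPA with protease inhibitors (0 °C, 30 min). Lanes held 10 µg protein on 10% SDS–PAGE, transferred to PVDF and blocked with 2% BSA/TBST at 4 °C overnight. Primaries ran 2 h: MITF 1:1000, tyrosinase, TRP-1 and p-p38 1:200, TRP-2 and p38 1:100. HRP secondary was 1:5000 for 2 h, with ECL densitometry. GAPDH blotted; three independent experiments.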
In general terms: A western blot detects proteins with antibodies after separation by electrophoresis.

The subject of data set [4] is B16-F0. The data set can be described thus: Extracellular melanogenesis-stimulating activity in mouse B16F0 cells at 25 uM after 72 hrs by spectrophotometry relative to control. It counts as functional. The method in brief: as §2
For data set [5], the system named is B16-F0. The data set can be described thus: Extracellular melanogenesis-stimulating activity in mouse B16F0 cells at 12.5 uM after 72 hrs by spectrophotometry relative to control. It counts as functional. The method, boiled down:
as §2

For data set [6], the system named is B16-F0. Put plainly: Intracellular melanogenesis-stimulating activity in mouse B16F0 cells at 6.25 uM after 72 hrs by spectrophotometry relative to control. It counts as functional. The method, boiled down: as §1
The test system of data set [7] is B16-F0. Put plainly: Induction of melanogenesis-stimulating activity in mouse B16F0 cells assessed as increase in TRP-2 protein expression after 72 hrs by Western blotting analysis. The class given is functional, cell-based. The method in brief:
as §3

Data set [8] deals with B16-F0. Put plainly: Induction of melanogenesis-stimulating activity in mouse B16F0 cells assessed as increase in TRP-1 protein expression after 72 hrs by Western blotting analysis. The class given is functional, cell-based. The method, boiled down: as §3
Data set [9] deals with B16-F0. The data set can be described thus: Intracellular melanogenesis-stimulating activity in mouse B16F0 cells at 25 uM after 72 hrs by spectrophotometry relative to control. It counts as functional. The method, boiled down: as §1
A short description of data set [10]: Cytotoxicity against mouse B16F0 cells assessed as cell viability at 6.25 uM after 72 hrs by MTT assay. It counts as cell-based. Conditions: read-out: Activity. The method, boiled down:
(§4)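 B16-F0 cells were seeded at 5.0 × 10⁴ cells/well and allowed to adhere for 24 h at 37 °C. They were exposed for 72 h to compound at 200–10 µM or 50–6.25 µM, depending on compound series. MTT (5 mg/mL stock in PBS) was added for 4 h at 37 °C in 5% CO₂, then dissolved in isopropanol/0.04 N HCl and read at 590 nm. Viability is % of DMSO control; experiments were done twice.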

The nature of data set [11]: Cytotoxicity against mouse B16F0 cells assessed as cell viability at 12.5 uM after 72 hrs by MTT assay. It counts as cell-based. The note with it: read-out: Activity. The method, boiled down: as §4
A short description of data set [12]: Cytotoxicity against mouse B16F0 cells assessed as cell viability at 25 uM after 72 hrs by MTT assay. It counts as cell-based. The note with it: read-out: Activity. The method in brief: as §4
(Tetrazolium dyes change colour on reduction, which living cells bring about.)

The subject of data set [13] is B16-F0. The data set can be described thus: Induction of melanogenesis-stimulating activity in mouse B16F0 cells assessed as increase in p38-MAPK protein expression after 72 hrs by Western blotting analysis. It counts as functional, cell-based. The method in brief:
as §3

Data set [14] deals with B16-F0. Put plainly: Induction of melanogenesis-stimulating activity in mouse B16F0 cells assessed as increase in p-p38 MAPK level after 72 hrs by Western blotting analysis. It counts as functional, cell-based. The method in brief: as §3
The subject of data set [15] is B16-F0. Put plainly: Induction of melanogenesis-stimulating activity in mouse B16F0 cells assessed as increase in tyrosinase protein expression after 72 hrs by Western blotting analysis. It counts as functional, cell-based. The method in brief:
as §3

The test system of data set [16] is B16-F0. Put plainly: Extracellular melanogenesis-stimulating activity in mouse B16F0 cells at 250 uM after 72 hrs by spectrophotometry relative to control. The class given is functional.
Data set [17] deals with B16-F0. The data set can be described thus: Extracellular melanogenesis-stimulating activity in mouse B16F0 cells at 125 uM after 72 hrs by spectrophotometry relative to control. The class given is functional. The method, boiled down: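 B16-F0 cells were seeded at 5.0 × 10⁴ cells/well, allowed to adhere for 24 h, then treated for 72 h. Culture medium was collected and its absorbance read at 510 nm as extracellular melanin. Results are % of DMSO-treated control; experiments repeated twice.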

Data set [18] in a line: Cytotoxicity against mouse B16F0 cells assessed as cell viability at 125 uM after 72 hrs by MTT assay. Conditions: read-out: Activity. The class given is cell-based. The method, boiled down: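 B16-F0 murine melanoma cells in DMEM with 10% FBS, penicillin and streptomycin, at 37 °C and 5% CO₂. Seeded at 5.0 × 10⁴ cells/well, adhered 24 h, then exposed 72 h. MTT (5 mg/mL stock in PBS) added for 4 h at 37 °C, formazan taken up in isopropanol with 0.04 N HCl, A590 read. Viability given as % of DMSO control; experiments repeated twice.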

The test system of data set [19] is B16-F0. Put plainly: Intracellular melanogenesis-stimulating activity in mouse B16F0 cells at 125 uM after 72 hrs by spectrophotometry relative to control. It counts as functional. The method, boiled down: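 After 72 h treatment of B16-F0 cells (5.0 × 10⁴ cells/well, 24 h adherence), cells were washed with PBS and lysed in 1 M NaOH at 100 °C for 30 min to solubilise melanin. Lysate absorbance was read at 405 nm as intracellular melanin, expressed as % of DMSO control; experiments repeated twice.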

Data set [20] deals with B16-F0. The data set can be described thus: Intracellular melanogenesis-stimulating activity in mouse B16F0 cells at 250 uM after 72 hrs by spectrophotometry relative to control. It counts as functional.
Data set [21] deals with B16-F0. Put plainly: Intracellular melanogenesis-stimulating activity in mouse B16F0 cells at 500 uM after 72 hrs by spectrophotometry relative to control. The class given is functional.
Data set [22] can be described thus: Cytotoxicity against mouse B16F0 cells assessed as cell viability at 500 uM after 72 hrs by MTT assay. It counts as cell-based. Conditions: read-out: Activity.
In data set [23] the test system is B16-F0. The data set can be described thus: Extracellular melanogenesis-stimulating activity in mouse B16F0 cells at 500 uM after 72 hrs by spectrophotometry relative to control. It counts as functional.
Data set [24] can be described thus: Cytotoxicity against mouse B16F0 cells assessed as cell viability at 250 uM after 72 hrs by MTT assay. The class given is cell-based. Conditions: read-out: Activity.

As for `COc1cc(O)c2c(=O)c(OC)c(-c3ccc(OC)c(O)c3)oc2c1` [AYANIN], the Activity with B16-F0 [1] is 181.4%; in the data set with B16-F0 [2] it was 225.5%; in the data set on B16-F0 [3], “Dose-dependent effect”; with B16-F0 [4], 298.7%; in the data set on B16-F0 [5] it was 228%; with B16-F0 [6], 127.7%. In addition, the Activity entry is “Dose-dependent effect” in the data set with B16-F0 [7]; “Dose-dependent effect” in the data set with B16-F0 [8]; 203.4% in the data set with B16-F0 [9]; “Dose-dependent effect” with B16-F0 [14]; “Dose-dependent effect” with B16-F0 [15]. For the same compound, the viability at 72 h, 6.25 µM in [10] came out at 95.3%. Further, in [11], the viability at 72 h, 12.5 µM came to 102%. Further, in [12], the viability at 72 h, 25 µM turned out to be 90.2%. The outcome with B16-F0 [13] was inactive.

Turning to `Cn1c(=O)c2nc[nH]c2n(C)c1=O.O` [THEOPHYLLINE], the Activity is given as 183.2% with B16-F0 [16]; 170.7% in the data set with B16-F0 [17]; 127.6% in the data set on B16-F0 [19]; 131.7% with B16-F0 [20]; 166.8% in the data set with B16-F0 [21]; 204% in the data set on B16-F0 [23]. Also, in [18], the viability at 72 h, 125 µM came to 95.5%. Besides, in data set [22], the viability at 72 h, 500 µM amounted to 91.4%. Further, in [24], the viability at 72 h, 250 µM was found to be 94.4%.
